LEDGF integ inh – blocks HIV-1 LEDGF/p75-dependent DNA integration; TR-FRET IN-LEDGF/p75 DNA integration, Eu/Cy5; inhibition, % at 3.7 µM; actives 0.64% (n = 370,000);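 active means inhibition above the screen-wide mean plus 3 SD, cut at about 13% in these data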;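 further: signal is the Cy5 over europium emission ratio at 671 and 618 nm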
ASAP1 inh – ASAP1 ArfGAP inhibition. inhibition, % at 16.5 µM. AID 624377. actives 0.19% (n = 360,000). ASAP1-stimulated ARF1 GTP hydrolysis, GDP FP detection. Q9ULH1; in the data active means inhibition above about 25%
MBD2 inh – inhibitors of human MBD2 binding to methylated oligonucleotide; Q9UBB5; TR-FRET; inhibition, % at 4.4 µM; actives 0.31% (n = 370,000); AID 686964; in the data active means inhibition above about 13%
Target sequence (Q9UBB5 whole entry, looked up): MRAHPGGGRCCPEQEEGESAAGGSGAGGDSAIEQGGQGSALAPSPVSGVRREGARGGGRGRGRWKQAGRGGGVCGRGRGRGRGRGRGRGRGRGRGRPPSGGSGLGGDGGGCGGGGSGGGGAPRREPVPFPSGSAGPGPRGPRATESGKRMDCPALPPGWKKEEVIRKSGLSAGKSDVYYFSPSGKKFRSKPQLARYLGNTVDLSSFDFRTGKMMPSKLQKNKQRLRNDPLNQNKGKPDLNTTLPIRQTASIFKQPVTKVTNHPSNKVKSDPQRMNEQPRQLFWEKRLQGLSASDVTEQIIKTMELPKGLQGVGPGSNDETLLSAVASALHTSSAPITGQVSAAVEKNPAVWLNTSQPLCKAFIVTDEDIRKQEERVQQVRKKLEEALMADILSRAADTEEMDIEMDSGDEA
UHRF1 MBD2 ctr – UHRF1 methyl-DNA binding inhibition; Q96T88; UHRF1 binding to methylated oligo, TR-FRET; inhibition, % at 4.4 µM; actives 0.75% (n = 370,000); AID 687016; in the data active means inhibition above about 21%;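 further: UHRF1 SRA domain binding a hemimethylated CpG hairpin DNA probe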
TDP2 absorb – blocks human TDP2 phosphodiesterase activity. inhibition, % at 12.8 µM. actives 0.34% (n = 370,000). recombinant TDP2, T5PNP hydrolysis, p-nitrophenol absorbance 415 nm;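 active means inhibition above the mean of all tested compounds plus 3 SD, set per campaign, cut at about 25% in these data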
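Assay system: recombinant human TDP2 / Reagent: T5PNP substrate at 5 mM, a TopII-DNA adduct mimic / Measured by: epi absorbance from released p-nitrophenol / Evaluation: % inhibition relative to enzyme-containing and enzyme-free wells / Control set: enzyme-free and DMSO wells / Replicates: each compound tested once, singlicate / Schedule: enzyme reaction with compound for 2 h at 37 °C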
ARFGAP1 inhibitor – rat ARFGAP1 inhibition; actives 0.26% (n = 360,000); Q62848; Arfgap1-stimulated ARF1 GTP hydrolysis, GDP FP detection; inhibition, % at 16.5 µM;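 active means inhibition above a per-plate limit, mean inhibition of low control wells plus 3 SD, cut at about 25% in these data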
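Assay system: Rat Arfgap1 GAP domain (His6, aa 1-136), purified enzyme | Buffer or medium: HEPES 25 mM pH 7.5, NaCl 150 mM, MgCl2, DTT | Schedule: GTP hydrolysis reaction 2 h at 25 °C | Signal: FP of antibody-bound GDP Alexa 633 tracer, ex 620/em 688 nm | Measure: Percent inhibition of Arfgap1-stimulated GTP hydrolysis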
ASAP1 inh confirm – confirmation of human ASAP1 inhibitors. actives 37% (n = 620). AID 624431. ASAP1-stimulated Arf1 GTPase, GDP fluorescence polarization. shares compounds with ASAP1 inh. inhibition, % at 16.5 µM;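 active means mean inhibition over triplicates exceeds the hit threshold derived for the earlier primary screening run, cut at about 25% in these data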
Of the large screens only hits and unclear results are named; the others gave an inactive call (follow-up assays come after a bar, where shown). Compounds with a hit are over-represented: about 2% of the library has one in this group of screens.

CCOC(=O)CC[C@@H]1CC[C@]2(CCCN(Cc3ccc(OC)cc3)C2)O1	none (no result: ASAP1 inh, ARFGAP1 inhibitor)
CC1CCN(C(=O)COC(=O)c2cc3ccccc3cc2O)CC1	ASAP1 inh 26 | ASAP1 inh confirm inactive
COc1ncc(-c2cc(C(C)=O)c3n(c2=O)CCC3)c(OC)n1	none (no result: ASAP1 inh, ARFGAP1 inhibitor)
COc1ccc(C(=O)CSc2nnc(-c3ccccc3)n2-c2ccc(Cl)cc2)cc1	none (no result: ASAP1 inh, ARFGAP1 inhibitor)
CC(C)NC(=O)Cn1c(-c2cncs2)nc2ccccc21	none (no result: ASAP1 inh, ARFGAP1 inhibitor)
C[C@@H](C(=O)O)[C@H]1C[C@]1(C)[C@H](NC(=O)OCc1ccccc1)c1ccccc1	ASAP1 inh 26 | ASAP1 inh confirm inactive
COC(=O)c1ccccc1NC(=O)c1ccc(-c2ccc(Br)cc2)o1	none
Cc1cccc(C)c1OCc1cn(CC(=O)c2ccc(O)cc2)nn1	none
COc1ccc(Br)cc1C(=O)NC(=S)Nc1ccc(CN2CCOCC2)cc1	ASAP1 inh 27.2 | ASAP1 inh confirm inactive
COC(=O)C1CSc2[nH]c(=O)sc2C1c1ccc(OC)c(OC)c1 (centres undefined)	none
Cc1ccc(S(=O)(=O)Nc2ccc(NC(=O)c3cccs3)cc2)cc1	ASAP1 inh 25 | ASAP1 inh confirm inactive
CCOc1ccc(C=NNC(=O)c2cc(-c3ccc(Cl)cc3)n[nH]2)cc1	none (no result: ASAP1 inh, ARFGAP1 inhibitor)
CC(=O)Nc1ccc(C(=O)Nc2cccc(-c3cnc4ccccc4n3)c2)cc1	ASAP1 inh 40 | ASAP1 inh confirm 80
COc1ccc(C(C(=O)N(C)C2CCCC2)N(Cc2ccc(F)cc2)C(=O)c2csc(-c3ccccc3)n2)cc1OC (centres undefined)	none (no result: ASAP1 inh, ARFGAP1 inhibitor)
O=c1c(=Nc2ccccc2O)c(=O)c2ccccc12	ASAP1 inh 27.6 | ASAP1 inh confirm inactive
C[C@H]1CCC[C@@H](O)CC(=O)c2c(O)cc(O)cc2CC(=O)O1	none (no result: ASAP1 inh, ARFGAP1 inhibitor)
O=C(CNC(=O)c1ccc(F)cc1)Nc1ccccc1C(F)(F)F	ASAP1 inh 25.3 | ASAP1 inh confirm inactive
CCOC(=O)C(C(=O)Nc1cccc(C)n1)C1CCCCC1 (centres undefined)	ASAP1 inh 26 | ASAP1 inh confirm inactive
Cc1ccc(SCCNC(=O)/C=C/c2ccc(Cl)cc2)cc1	none
O=C(CSc1ncnc2scc(-c3ccccc3)c12)N1CCN(Cc2ccc3c(c2)OCO3)CC1	ASAP1 inh 31.3 | ASAP1 inh confirm 46.1
COc1ccc(/C=N/NC(=O)Cn2c(Cc3ccc(OC)c(OC)c3)nc3ccccc32)cc1OC	ASAP1 inh 31 | ASAP1 inh confirm inactive
CCCS(=O)(=O)c1c(S(=O)(=O)CCC)c2cnccn2c1C(=O)c1ccc(Cl)cc1	ASAP1 inh 27 | ASAP1 inh confirm inactive
O=C(Cn1nc(-c2ccccc2)ccc1=O)Nc1ccc(-n2cnnn2)cc1	none
NS(=O)(=O)c1ccc(NC(=O)CN2CCN(S(=O)(=O)/C=C/c3ccccc3)CC2)cc1	ASAP1 inh 30 | ASAP1 inh confirm inactive
O=C(CCCn1c(=O)c2ccccc2n(Cc2cccc(F)c2)c1=O)NC1CCN(Cc2ccccc2)CC1	none
COc1cccc(-c2ccc3c(c2)O[C@H](CN(C)C(=O)c2ccccc2F)[C@H](C)CN([C@H](C)CO)S3(=O)=O)c1	ASAP1 inh 25.1 | ASAP1 inh confirm inactive
COc1ccc2cc3c(N)nn(C(=O)c4ccc(Cl)c([N+](=O)[O-])c4)c3nc2c1	ASAP1 inh 73 | ASAP1 inh confirm 118
CNC(=O)COC(=O)/C=C/c1ccco1	ASAP1 inh 27 | ASAP1 inh confirm inactive
Cc1ccc(C(=O)NCCC2=CCCCC2)cc1S(=O)(=O)N1CCCCC1	ASAP1 inh 28 | ASAP1 inh confirm inactive
